The target of data set [1] is T1, Vitamin D3 receptor (Homo sapiens) (UniProt P11473).
T1 sequence (whole entry): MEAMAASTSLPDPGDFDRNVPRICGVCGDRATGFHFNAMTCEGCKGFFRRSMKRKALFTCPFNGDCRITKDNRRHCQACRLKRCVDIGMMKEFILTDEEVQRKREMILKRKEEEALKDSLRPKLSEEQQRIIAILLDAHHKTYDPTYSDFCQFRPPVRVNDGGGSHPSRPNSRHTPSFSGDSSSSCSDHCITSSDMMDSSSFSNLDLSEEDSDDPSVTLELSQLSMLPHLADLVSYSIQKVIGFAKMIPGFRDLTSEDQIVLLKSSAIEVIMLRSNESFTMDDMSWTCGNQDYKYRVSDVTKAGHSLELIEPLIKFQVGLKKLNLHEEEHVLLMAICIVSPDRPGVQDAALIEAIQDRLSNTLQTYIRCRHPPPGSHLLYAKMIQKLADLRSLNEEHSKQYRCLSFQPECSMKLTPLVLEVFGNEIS
As to the kind of experiment: Binding affinity to VDR (unknown origin) after 30 mins by ultrafiltration LC-MS/MS analysis relative to 6-(6-aminohexyl)-5H-indeno[1,2-c]isoquinoline-5,11(6H)-dione. Set-up: Activity: concentration or dose not given beside the values. The method in brief: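 Recombinant VDR incubated with ligand in 20 µL for 30 min at 37 °C in the dark with shaking. Then ultrafiltration at 4 °C and rinses with cold 50 mM ammonium acetate/0.1 mM NaCl pH 8.0. Bound ligand released with methanol containing genistein, dried under N2 and quantified by LC-MS. Controls were boiled hVDR or no protein.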

Data set [2] concerns the target T2, Retinoic acid receptor RXR-alpha (Homo sapiens) (UniProt P19793).
T2 sequence (whole entry): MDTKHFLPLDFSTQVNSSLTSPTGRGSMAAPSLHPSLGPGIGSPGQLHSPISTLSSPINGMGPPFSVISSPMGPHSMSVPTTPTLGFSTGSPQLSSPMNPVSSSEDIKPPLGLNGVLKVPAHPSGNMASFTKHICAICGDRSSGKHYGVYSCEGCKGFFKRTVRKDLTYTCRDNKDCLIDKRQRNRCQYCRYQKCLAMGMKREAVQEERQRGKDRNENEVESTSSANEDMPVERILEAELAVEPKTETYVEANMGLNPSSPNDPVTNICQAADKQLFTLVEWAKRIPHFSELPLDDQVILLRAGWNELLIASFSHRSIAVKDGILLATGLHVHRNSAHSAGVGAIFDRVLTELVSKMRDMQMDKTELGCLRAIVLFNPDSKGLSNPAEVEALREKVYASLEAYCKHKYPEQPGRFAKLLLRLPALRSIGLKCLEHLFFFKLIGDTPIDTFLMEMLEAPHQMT
The experiment in a line: Activation of human RXRalpha activity expressed in COS1 cells assessed as induction ratio at 50 uM after 12 hrs by RXRE-luciferase reporter gene assay relative to untreated control. Conditions: COS-1. Type of data set: cell-based. The method in brief:
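COS-1 cells transiently co-transfected per well with 100 ng RXRE-firefly luciferase reporter, 50 ng human RXRα expression vector and 3 ng Renilla luciferase vector using Lipofectamine 2000 for 24 h, then exposed to compound for a further 12 h. Dual-luciferase read-out. Induction ratio taken at 50 µM test concentration.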
For orientation: In a reporter assay the amount or activity of a reporter protein is the signal.

The nature of data set [3]: Cytotoxicity against African green monkey COS1 cells assessed as cell survival. Format: cell-based. Set-up: concentration or dose not given beside the values. As to conditions: chlorocebus aethiops, COS-1 cells; read-out: Activity.
Data set [4] deals with T3, Retinoic acid receptor RXR-alpha (Homo sapiens, UniProt P19793).
T3 sequence (P19793 whole entry): T2 sequence (whole entry)
The experiment in a line: Activation of human RXRalpha activity expressed in COS1 cells after 12 hrs by RXRE-luciferase reporter gene assay. Format: cell-based, COS-1.

Data set [5] has as its system HL-60. As to the kind of experiment: Cell cycle arrest in human HL60 cells assessed as accumulation at subG1 phase at 13 nM relative to control. Type of data set: functional.
Data set [6] concerns HL-60. The experiment in a line: Cell cycle arrest in human HL60 cells assessed as accumulation at subG1 phase at 250 nM relative to control. Format: functional.
Data set [7] deals with HL-60. The experiment in a line: Cytotoxicity against human HL60 cells assessed as inhibition of cell proliferation after 96 hrs. Type of data set: functional, cell-based. Conditions: HL-60, 96 h.
Data set [8] has as its target T1, Vitamin D3 receptor (Homo sapiens). As to the kind of experiment: Binding affinity to VDR (unknown origin) assessed as inhibition of curcumin binding after 30 mins by ultrafiltration LC-MS/MS analysis.
Data set [9] concerns the target T2, Retinoic acid receptor RXR-alpha (Homo sapiens). As to the kind of experiment: Binding affinity to RXRalpha (unknown origin) at 10 uM after 2 hrs by ultrafiltration LC-MS/MS analysis relative to control. In outline:
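Purified RXRα (10 µM stock in 50 mM Tris-HCl pH 7.5, 50 mM KCl, 1 mM EDTA) incubated with ligand (final 10 µM, DMSO) for 2 h at room temperature. Then 10 kDa ultrafiltration at 4 °C, three ammonium acetate pH 7.5 washes, release with 90% methanol, UHPLC-MS/MS (SRM). Binding ratio is peak area versus denatured-RXRα (60–70 °C, 15 min) control.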

Active and inactive are the calls of the source. The calls are words filed in the database; no cut-off is given here.

For the compound `NCCCCCCn1c2c(c3ccccc3c1=O)C(=O)c1ccccc1-2`, in data set [1], the Activity is 100% and the fold change (FC) was 1. In addition, the Ratio in [2] stood at 6.7. The viability in data set [3] is 24.9%. Moreover, in data set [4], the EC50 – broadly, the concentration giving half of the maximal effect – worked out at 16.4 µM.

Turning to `COC(=O)c1ccc2c3c(n(CCCN(C)C)c(=O)c2c1)-c1ccccc1C3=O`, in [2], the Ratio was greater than 1. In [3], the viability was 21.7%. The EC50 in [4] stood at 19.5 µM.

On to `NCCCn1c2c(c3ccc(N)cc3c1=O)C(=O)c1ccccc1-2`, for which the Activity is recorded as 4.5% in data set [5] and 28.7% in data set [6]. The IC50 (as a rule, the point on the concentration scale where inhibition reaches its midpoint) in data set [7] was determined as 0.092 µM. Besides, in data set [3], the viability was 52.1%. The compound further registered an EC50 in data set [4] of 4.4 µM. Also, in data set [8], the inhibition result was “inactive”.

Turning to `COC(=O)c1ccc2c3c(n(CCCN)c(=O)c2c1)-c1ccccc1C3=O`, the Ratio in data set [2] was less than 1. In addition, the viability in data set [3] came out at 55%.

Regarding `O=C(O)CCn1c2c(c3ccc(Br)cc3c1=O)C(=O)c1ccccc1-2`, the Ratio in data set [2] was less than 1. Moreover, the viability in data set [3] worked out at 98%.

Turning to `C[N+](C)(C)CCCn1c2c(c3ccccc3c1=O)C(=O)c1ccccc1-2`, in [2], the Ratio is less than 1. Also, in data set [3], the viability was 99.4%.

As for `CC(=O)Nc1ccc2c3c(n(CCCN)c(=O)c2c1)-c1ccccc1C3=O`, the viability in data set [3] was 69.2%. This compound displayed an EC50 in [4] greater than 34.7 µM.

As to `COc1cc2c3c(n(CCCN)c(=O)c2cc1OC)-c1ccc(F)cc1C3=O`, the Ratio in data set [2] was less than 1. In addition, the viability in [3] is 23.8%.

`NCCCn1c2c(c3ccc([N+](=O)[O-])cc3c1=O)C(=O)c1ccccc1-2`: the Ratio in data set [2] was less than 1. Moreover, the viability in data set [3] is 32.1%.

Regarding `NCCCn1c2c(c3ccccc3c1=O)C(=O)c1ccccc1-2`, in [1], the Activity was 42.7% and the fold change (FC) was found to be 0.427. The Ratio in [2] turned out to be 11.4. Besides, the viability in data set [3] stood at 50.8%. Moreover, the 50% effective concentration (EC50) in [4] was 8.66 µM.

Consider `CN(C)c1ccc2c3c(n(CCCN)c(=O)c2c1)-c1ccccc1C3=O`, for which the Ratio in [2] was less than 1. The viability in [3] is 30.6%.

Consider `CNCCCn1c2c(c3ccc(Br)cc3c1=O)C(=O)c1ccccc1-2`, for which the Ratio in [2] is greater than 1. Also, the viability in [3] was found to be 31.3%. Moreover, in data set [4], the EC50 turned out to be 10.7 µM.

As for `CN(C)CCCn1c2c(c3ccc(Br)cc3c1=O)C(=O)c1ccccc1-2`, the Ratio in [2] was greater than 1. The viability in data set [3] came out at 48.5%. This compound displayed a concentration for a half-maximal effect (EC50) in [4] of 18.4 µM.

`CNCCCn1c2c(c3ccc([N+](=O)[O-])cc3c1=O)C(=O)c1ccccc1-2`: in [2], the Ratio was less than 1. Moreover, the viability in data set [3] worked out at 33.1%.

Regarding `O=C1c2ccccc2-c2c1c1ccccc1c(=O)n2CCCn1ccnc1`, the Ratio in [2] is less than 1. Also, the viability in data set [3] was 100%.

On to `CCOC(=O)CNc1ccc2c3c(n(CCCN)c(=O)c2c1)-c1ccccc1C3=O`, for which, in [1], the Activity turned out to be 1.62% and the fold change (FC) was 0.0162. Also, the result in data set [9] was inactive. In data set [2], the Ratio is less than 1. In [3], the viability came out at 22.2%.

Turning to `COC(=O)/C=C/c1ccc2c3c(n(CCCN)c(=O)c2c1)-c1ccccc1C3=O`, in [2], the Ratio is less than 1. Further, the viability in data set [3] was determined as 90.4%.

As to `NCCCn1c2c(c3ccc(NCC(=O)O)cc3c1=O)C(=O)c1ccccc1-2`, the Ratio in [2] is greater than 1. Further, the viability in data set [3] is 61.2%. This compound also yielded an EC50 in data set [4] of 8.4 µM.

Regarding `CN(C)CCCn1c2c(c3ccc(C#N)cc3c1=O)C(=O)c1ccccc1-2`, the Ratio in data set [2] was greater than 1. Further, in data set [3], the viability stood at 54.8%. In [4], this compound showed an EC50 greater than 20.7 µM.

Take `NCCCCn1c2c(c3ccccc3c1=O)C(=O)c1ccccc1-2`: in [1], the Activity worked out at 35.3% and the fold change (FC) is 0.353. Moreover, the Ratio in [2] turned out to be 9.9. The viability in [3] was determined as 53.8%. This compound also showed an EC50 in [4] of 11.3 µM.

`CNCCCn1c2c(c3ccccc3c1=O)C(=O)c1ccccc1-2`: the fold change (FC) in [9] was 7.6. Also, the Ratio in data set [2] was greater than 1. The viability in [3] amounted to 51.2%. Also, the EC50 in data set [4] was determined as 9.22 µM.

Regarding `CN(C)CCCn1c2c(c3ccccc3c1=O)C(=O)c1ccccc1-2`, in [9], the fold change (FC) came out at 2.6. In data set [2], the Ratio is greater than 1. Moreover, the viability in data set [3] was found to be 52.5%. The same compound came in with a 50% effective concentration (EC50) in data set [4] of 9.6 µM.

With `NCCCn1c2c(c3ccc(N)cc3c1=O)Cc1ccccc1-2`, in data set [1], the Activity stood at 15.1% and the fold change (FC) amounted to 0.151. Moreover, the Ratio in [2] is greater than 1. In addition, the viability in data set [3] turned out to be 49.3%. Besides, the EC50 in data set [4] was 10 µM.

In the case of `COC(=O)CC(=O)Nc1ccc2c3c(n(CCCN)c(=O)c2c1)-c1ccccc1C3=O`, in data set [9], the fold change (FC) is 1.7. The Ratio in data set [2] was greater than 1. The viability in data set [3] turned out to be 85%. In addition, the EC50 in data set [4] is greater than 44.5 µM.

In the case of `COc1ccc2c(c1)C(=O)c1c-2n(CCCN)c(=O)c2ccccc12`, the Ratio in [2] was greater than 1. In addition, the viability in [3] was 46.8%. This compound also yielded an EC50 in [4] of 4.84 µM.

In the case of `CN(C)CCCn1c2c(c3ccc([N+](=O)[O-])cc3c1=O)C(=O)c1ccccc1-2`, the Ratio in data set [2] is less than 1. Further, the viability in [3] was determined as 83.7%.

With `NCCCn1c2c(c3ccc(C(=O)O)cc3c1=O)C(=O)c1ccccc1-2`, the Ratio in [2] was less than 1. Besides, the viability in data set [3] came out at 83.7%.

Take `NCCn1c2c(c3ccccc3c1=O)C(=O)c1ccccc1-2`: the Ratio in data set [2] was found to be 8.2. For the same compound, in [3], the viability turned out to be 30.7%. The EC50 in data set [4] is 15.9 µM.

On to `O=C1c2ccccc2-c2c1c1ccc(Br)cc1c(=O)n2CCCN1CCOCC1`, for which, in [2], the Ratio is less than 1. In addition, the viability in data set [3] turned out to be 100%.

With `CN(C)CCCn1c2c(c3ccc(N)cc3c1=O)C(=O)c1ccccc1-2`, in data set [1], the Activity was found to be 21.4% and the fold change (FC) worked out at 0.214. The fold change (FC) in data set [9] worked out at 2.5. Further, in data set [2], the Ratio was greater than 1. The viability in data set [3] is 53.7%. The compound also registered an EC50 in [4] of 7 µM.

Regarding `NCCCCCn1c2c(c3ccccc3c1=O)C(=O)c1ccccc1-2`, in [1], the Activity turned out to be 83.8% and the fold change (FC) is 0.838. Besides, the Ratio in [2] worked out at 4.9. In addition, the viability in data set [3] is 40.7%. In addition, the concentration giving a half-maximal response (EC50) in data set [4] stood at 12.2 µM.

Source of the values: ChEMBL document CHEMBL2321659, “Design, synthesis, and biological evaluation of indenoisoquinoline rexinoids with chemopreventive potential” (J Med Chem, 2013).
